Blank lines part the entries; values can stand above or below the compound they belong to. Activity calls are given as the source filed them. No cut-off for these calls is given here.
How the values were obtained:
[1] = biological target: T1, Indoleamine 2,3-dioxygenase 1 (Homo sapiens, UniProt P14902); test: Inhibition of human IDO1 incubated for 60 mins in presence of L-tryptophan by HPLC analysis
In short: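 Recombinant human IDO1 (10 μg/mL) was assayed in 50 mM potassium phosphate pH 6.5 with 10 mM ascorbate, 10 μM methylene blue and 100 μg/mL catalase. Reaction was started with 200 μM L-Trp and run at 37 °C for 60 min. It was stopped with TCA, then held at 50 °C for 15 min to hydrolyse N-formylkynurenine. Kynurenine was measured by reversed-phase HPLC at 360 nm; triplicate determinations averaged.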
Target sequence in this assay (P14902 whole entry): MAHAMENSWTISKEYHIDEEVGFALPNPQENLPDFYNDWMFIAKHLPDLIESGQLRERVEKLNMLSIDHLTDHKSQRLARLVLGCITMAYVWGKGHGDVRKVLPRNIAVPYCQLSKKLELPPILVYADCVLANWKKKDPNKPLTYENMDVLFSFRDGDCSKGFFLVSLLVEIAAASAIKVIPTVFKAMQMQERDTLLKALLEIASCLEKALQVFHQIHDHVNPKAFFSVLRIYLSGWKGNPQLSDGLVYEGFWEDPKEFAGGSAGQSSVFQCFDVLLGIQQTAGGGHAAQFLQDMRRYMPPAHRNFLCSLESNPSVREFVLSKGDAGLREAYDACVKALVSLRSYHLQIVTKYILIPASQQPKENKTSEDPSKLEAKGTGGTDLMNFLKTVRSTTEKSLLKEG

[2] = test system: HCT-116; test: Reversible induction of cell cycle arrest in human HCT-116 cells assessed as increase of accumulation at G2/M phase at 10 uM incubated for 24 hrs and harvested after further 24 hrs recovery in drug-free medium by […] staining based flow cytometry; type: functional
In short: (§1)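 Cells were exposed 24 h to 20, 10 or 2.5 μM or to 0.1% DMSO, then washed into drug-free medium for a further 24 h before harvest. DNA content was measured by propidium iodide flow cytometry on at least 10000 cells per sample. G2/M and other phase fractions are given as fold change versus DMSO, as mean ± SD of three independent experiments.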

[3] = test system: HT-29; test: Reversible induction of cell cycle arrest in human HT-29 cells assessed as increase of accumulation at G2/M phase at 20 uM incubated for 24 hrs and harvested after further 24 hrs recovery in drug-free medium by […] staining based flow cytometry; type: functional; in short: as §1
[4] = test system: HT-29; test: Induction of cell cycle arrest in human HT-29 cells assessed as increase of accumulation at G2/M phase at 20 uM incubated for 24 hrs by […] staining based flow cytometry; type: functional; conditions: dose 10.0 µM, in the assay text read “at 10 uM” for “at 20 uM”
In short: (§2)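 Cells in DMEM/10% FBS were treated 24 h at 20, 10 or 2.5 μM alongside a 0.1% DMSO vehicle, then stained with propidium iodide for DNA content by flow cytometry, acquiring at least 10000 cells per sample. G0/G1, S and G2/M fractions are expressed as fold change versus DMSO. Values are mean ± SD of three independent experiments.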

[5] = test system: HT-29; test: Growth inhibition of human HT-29 cells assessed as cell viability at 10 uM incubated for 24 hrs by MTT assay; type: functional; conditions: read-out: Activity
In short: (§3)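 Cells grown in DMEM (4.5 g/L glucose) with 10% FBS, penicillin/streptomycin and 2 mM glutamine, seeded and allowed 24 h to attach, then exposed 24 h to compound. The range was 5–80 μM or 2.5–80 μM. MTT (500 μM in PBS) was added for 3 h at 37 °C in the dark. Formazan was dissolved in propan-2-ol/0.04 N HCl and read at 550 nm. Viability is given as % of 0.1% DMSO control; three independent experiments in triplicate.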

[6] = test system: HCT-116; test: Growth inhibition of human HCT116 cells assessed as cell viability at 20 uM incubated for 24 hrs by MTT assay; type: functional; conditions: read-out: Activity; in short: as §3
[7] = test system: HCT-116; test: Induction of cell cycle arrest in human HCT116 cells assessed as increase of accumulation at G2/M phase at 20 uM incubated for 24 hrs by […] staining based flow cytometry; type: functional; in short: as §2
[8] = test system: HT-29; test: Growth inhibition of human HT-29 cells incubated for 24 hrs by MTT assay; type: functional, cell-based; in short: as §3
[9] = test system: HCT-116; test: Growth inhibition of human HCT116 cells incubated for 24 hrs by MTT assay; type: functional, cell-based; in short: as §3
[10] = test system: HCT-116; test: Induction of cell death in human HCT-116 cells assessed as reduction in Bcl-xL expression at 10 uM incubated for 24 hrs by Western blot analysis; type: functional, cell-based; conditions: dose 20.0 µM, in the assay text read “at 20 uM” for “at 10 uM”
In short: (§4)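 Cells were treated 24 h with compound or DMSO, then lysed in RIPA-type buffer (50 mM Tris pH 7.4, 150 mM NaCl, 0.1% SDS, 1% deoxycholate, 1% Triton X-100, 5 mM EDTA, protease inhibitors). Protein was quantified by Bradford, run on 12% SDS-PAGE and transferred to PVDF. Blots were probed overnight at 4 °C for Mcl1, Bcl-xL (1:1000), β-catenin (1:500) and β-actin loading control (1:5000), with HRP secondary and ECL detection.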

[11] = test system: HCT-116; test: Induction of cell death in human HCT-116 cells assessed as reduction in Mcl1 expression at 10 uM incubated for 24 hrs by Western blot analysis; type: functional, cell-based; conditions: dose 20.0 µM, in the assay text read “at 20 uM” for “at 10 uM”; in short: as §4
[12] = test system: HCT-116; test: Induction of cell death in human HCT-116 cells assessed as reduction in beta-catenin expression at 10 uM incubated for 24 hrs by Western blot analysis; type: functional, cell-based; conditions: dose 20.0 µM, in the assay text read “at 20 uM” for “at 10 uM”; in short: as §4
[13] = biological target: T1, Indoleamine 2,3-dioxygenase 1; test: Inhibition of human IDO1 at 100 uM incubated for 60 mins in presence of L-tryptophan by HPLC analysis relative to control
Target sequence in this assay (P14902 whole entry, looked up): as the sequence (P14902 whole entry) above

[14] = test system: HT-29; test: Induction of cell death in human HT-29 cells assessed as reduction in Mcl1 expression at 10 uM incubated for 24 hrs by Western blot analysis
[15] = test system: HT-29; test: Induction of cell death in human HT-29 cells assessed as reduction in Bcl-xL expression at 10 uM incubated for 24 hrs by Western blot analysis
[16] = test system: HT-29; test: Induction of cell death in human HT-29 cells assessed as reduction in beta-catenin expression at 10 uM incubated for 24 hrs by Western blot analysis
[17] = test system: HCT-116; test: Reversible induction of cell cycle arrest in human HCT-116 cells assessed as increase of accumulation at G2/M phase at 2.5 uM incubated for 24 hrs and harvested after further 24 hrs recovery in drug-free medium by […] staining based flow cytometry; type: functional; in short: as §1
[18] = test system: HT-29; test: Reversible induction of cell cycle arrest in human HT-29 cells assessed as increase of accumulation at G2/M phase at 10 uM incubated for 24 hrs and harvested after further 24 hrs recovery in drug-free medium by […] staining based flow cytometry; type: functional; in short: as §1
[19] = test system: HT-29; test: Induction of cell cycle arrest in human HT-29 cells assessed as increase of accumulation at G2/M phase at 2.5 uM incubated for 24 hrs by […] staining based flow cytometry; type: functional; in short: as §2
[20] = test system: HCT-116; test: Induction of cell cycle arrest in human HCT116 cells assessed as increase of accumulation at G2/M phase at 10 uM incubated for 24 hrs by […] staining based flow cytometry; type: functional; in short: as §2
[21] = test system: HT-29; test: Growth inhibition of human HT-29 cells assessed as cell viability at 2.5 uM incubated for 24 hrs by MTT assay; type: functional; conditions: read-out: Activity; in short: as §3
[22] = test system: HCT-116; test: Growth inhibition of human HCT116 cells assessed as cell viability at 10 uM incubated for 24 hrs by MTT assay; type: functional; conditions: read-out: Activity; in short: as §3
[23] = test system: HT-29; test: Induction of cell death in human HT-29 cells assessed as reduction in Bcl-xL expression at 10 uM incubated for 24 hrs by Western blot analysis; type: functional, cell-based; conditions: dose 2.5 µM, in the assay text read “at 2.5 uM” for “at 10 uM”; in short: as §4
[24] = test system: HT-29; test: Induction of cell death in human HT-29 cells assessed as reduction in Mcl1 expression at 10 uM incubated for 24 hrs by Western blot analysis; type: functional, cell-based; conditions: dose 2.5 µM, in the assay text read “at 2.5 uM” for “at 10 uM”; in short: as §4
[25] = test system: HT-29; test: Induction of cell death in human HT-29 cells assessed as reduction in beta-catenin expression at 10 uM incubated for 24 hrs by Western blot analysis; type: functional, cell-based; conditions: dose 2.5 µM, in the assay text read “at 2.5 uM” for “at 10 uM”; in short: as §4
[26] = test system: HT-29; test: Induction of cell death in human HT-29 cells assessed as reduction in Bcl-xL expression at 2.5 uM incubated for 24 hrs by Western blot analysis; type: functional, cell-based; in short: as §4
[27] = test system: HT-29; test: Induction of cell death in human HT-29 cells assessed as reduction in Mcl1 expression at 2.5 uM incubated for 24 hrs by Western blot analysis; type: functional, cell-based; in short: as §4
[28] = test system: HT-29; test: Induction of cell death in human HT-29 cells assessed as reduction in beta-catenin expression at 2.5 uM incubated for 24 hrs by Western blot analysis; type: functional, cell-based; in short: as §4

IC50 [1]: 100 µM
SMILES: Cc1cccc(Sc2c[nH]c3ccc(Cl)cc23)c1

IC50 [1]: 52 µM
SMILES: COc1cc(OC)cc(Sc2c[nH]c3cccc(Cl)c23)c1

IC50 [1]: 25 µM
SMILES: COc1cc(OC)cc(Sc2c[nH]c3ccccc23)c1

IC50 [1]: 63 µM
SMILES: COc1ccccc1Cc1c[nH]c2ccc(Cl)cc12

IC50 [1]: 24 µM
SMILES: COc1ccccc1Sc1c[nH]c2ccc(Br)cc12

IC50 [1]: > 200 µM
SMILES: Cc1ccc(Sc2c[nH]c3ccc(Cl)cc23)cc1

IC50 [1]: 16 µM
SMILES: COc1ccc(Sc2c[nH]c3ccc(Cl)cc23)cc1

IC50 [1]: > 50 µM
SMILES: COc1ccc(Sc2c[nH]c3ccc(Cl)cc23)c(OC)c1

IC50 [1]: > 200 µM
SMILES: COc1cc(OC)cc(Sc2c[nH]c3ncccc23)c1

IC50 [1]: 90 µM
SMILES: COc1cc(OC)cc(Sc2c[nH]c3c(Cl)c(Cl)ccc23)c1

IC50 [1]: > 200 µM
SMILES: Clc1ccc2[nH]cc(Sc3ccccc3)c2c1

IC50 [1]: 45 µM
SMILES: COc1cc(OC)cc(Sc2c(C)[nH]c3ccc(Cl)cc23)c1

IC50 [1]: > 200 µM
SMILES: COC(=O)c1[nH]c2ccc(Cl)cc2c1Sc1ccccc1OC

IC50 [1]: > 200 µM
SMILES: COc1ccccc1C(=O)c1c[nH]c2ccc(Cl)cc12

IC50 [1]: 32 µM
SMILES: COc1ccccc1Sc1c[nH]c2ccc(F)cc12

IC50 [1]: 15 µM
SMILES: COc1cc(OC)cc(Sc2c[nH]c3cc(Cl)ccc23)c1

IC50 [1]: 40 µM
SMILES: COc1cc(Sc2c[nH]c3ccc(Cl)cc23)cc(OC)c1OC

IC50 [1]: > 200 µM
SMILES: COc1cc(OC)cc(Sc2c[nH]c3c(Cl)cccc23)c1

IC50 [1]: 17.5 µM
inhibition [13]: 80%
SMILES: COc1ccccc1Sc1c[nH]c2ccc(Cl)cc12
Activity [2]: Active
Activity [3]: Active
Activity [4]: Active
viability at 10 µM [5]: 40%
viability at 20 µM [6]: 40%
Activity [7]: Active
growth inhibition (GI) [8]: Dose-dependent effect
growth inhibition (GI) [9]: Dose-dependent effect
Activity [10]: Active
Activity [11]: Active
Activity [12]: Active
Activity [14]: Active
Activity [15]: Active
Activity [16]: Active

IC50 [1]: 45 µM
SMILES: COc1ccccc1Sc1c[nH]c2ccc(I)cc12

IC50 [1]: > 200 µM
SMILES: CCOc1ccc2[nH]cc(Sc3ccccc3OC)c2c1

IC50 [1]: 21 µM
SMILES: COc1cccc(Sc2c[nH]c3ccc(Cl)cc23)c1

IC50 [1]: 20 µM
SMILES: Cc1cc(C)cc(Sc2c[nH]c3ccc(Cl)cc23)c1

IC50 [1]: > 200 µM
SMILES: COc1ccccc1S(=O)(=O)c1c[nH]c2ccc(Cl)cc12

IC50 [1]: 21 µM
SMILES: Cc1ccccc1Sc1c[nH]c2ccc(Cl)cc12

IC50 [1]: 7 µM
SMILES: COc1cc(OC)cc(Sc2c[nH]c3ccc(Cl)cc23)c1
Activity [17]: Active
Activity [18]: Active
Activity [19]: Active
Activity [20]: Active
viability at 2.5 µM [21]: 40%
viability at 10 µM [22]: 40%
growth inhibition (GI) [8]: Dose-dependent effect
growth inhibition (GI) [9]: Dose-dependent effect
Activity [23]: Active
Activity [24]: Active
Activity [25]: Active
Activity [26]: Active
Activity [27]: Active
Activity [28]: Active

Source: ChEMBL document CHEMBL4715773, “New Inhibitors of Indoleamine 2,3-Dioxygenase 1: Molecular Modeling Studies, Synthesis, and Biological Evaluation” (J Med Chem, 2016)
